Measurements as given in the EternaBench riboswitch data.

Assays:
[1] = tested on: MS2 coat protein; assay: apparent Kd, MS2 coat protein; higher = weaker binding; RNA-MaP array; tryptophan 2.4 mM where present
How it was run: (§1)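 Two titrations, one without ligand and one with constant ligand, were run with SNAP-549-labelled MS2 coat protein from 0.7 or 1.5 nM, doubling to 3 µM. The targets were designs transcribed by stalled E. coli RNA polymerase on Illumina sequencing-chip clusters, in 100 mM Tris-HCl pH 7.5, 80 mM KCl, 4 mM MgCl2, BSA, DTT, yeast tRNA and Tween-20. The apparent Kd is the median of filtered per-cluster binding-curve fits, with green signal normalised to red-channel RNA signal and control-cluster median Fmax.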

[2] = tested on: MS2 coat protein; assay: apparent Kd, MS2 coat protein; higher = weaker binding; RNA-MaP array; theophylline 2 mM where present
How it was run: as §1

[3] = designed as: ON switch for tryptophan, no ligand
[4] = ligand present: tryptophan, designed as: ON switch for tryptophan
[5] = designed as: OFF switch for tryptophan, no ligand
[6] = ligand present: tryptophan, designed as: OFF switch for tryptophan
[7] = designed as: OFF switch for theophylline, no ligand
[8] = ligand present: theophylline, designed as: OFF switch for theophylline
[9] = designed as: ON switch for theophylline, no ligand
[10] = ligand present: theophylline, designed as: ON switch for theophylline

Sequence | apparent Kd [1, 3] [nM] | apparent Kd [1, 4] [nM] | apparent Kd [1, 5] [nM] | apparent Kd [1, 6] [nM] | other results
AACAUGAGGAUCACCCAUGUCCUCGUGUACCGAGGACCGGUACGGCCGCCACUCGGUUCUCGCGAGGAUGGUCAAAGACUAUCCA | 417 | 470 | – | – | –
AAUUAUCAGUCGGCCGCCACUGACACAUGAGGAUCACCCAUGUAACAUGGGUAAAAUUAACUGAACAGGACCGGGACAAAGGCUA | – | – | 378 | 499 | –
UUCUACGGCGAUCUGGGUUUACCAGAUCGACGAGGACCGGUACGGCCGCCACUCGUGUUUCUUUAACAUGAGGAUCACCCAUGUA | 48 | 22.4 | – | – | –
UAUAUAUAUCACUAACUGUUCUUGAGGUCUCGAGGACCGGUACGGCCGCCACUCGUACCGCCUCACAUGAGGAUCACCCAUGUCC | – | – | 63 | 59.1 | –
CCACUUUCUUUUAUCUUUCUUUCUUUGUUACGAGGACCGGUACGGCCGCCACUCGUGGUGUGUGGUACAUGAGGAUCACCCAUGU | 23.7 | 22.4 | – | – | –
CCUCAUGAACAUGAGGAUCACCCAUGUACACGAGGACCGGUACGGCCGCCACUCGAAUAACCUAAAUAUAAAUAAUAAUAAUAGG | – | – | 15.8 | 43 | –
GUGAGCGCCGAACAUCGCUGGUCCUCUAUCCGAGGACCGGUACGGCCGCCACUCGACAUGAGGAUCACCCAUGUUGGCACUGGCG | – | – | 9.37 | 10.7 | –
AAUAAUAGGUGAUCUUGAGUCGUACCGUAACGAGGACCGGUACGGCCGCCACUCGAACAUGAGGAUCACCCAUGUAUGUAUGAUA | 90 | 117 | – | – | –
GUCCUCAUGACGGCCGCCACUACACAUGAGGAUCACCCAUGUAAUGAUCCCUUAAAUGAUAAUAGUAGGACCGGGUCACUGUAAG | 457 | 699 | – | – | –
GGCCAUGGAAACAUGGCGGCGGCAUAAGCGCGAGGACCGGUACGGCCGCCACUCGGGCGACAUGAGGAUCACCCAUGUUCCUCAU | – | – | 317 | 541 | –
GGGUGGUAGGCGGCCGCCACUGAUUUUUAUUUAUAGAUGACAUGAGGAUCACCCAUGUUUAUAUGCAGGACCGGGCCUGUUGUGG | 15.7 | 14.2 | – | – | –
AGAGCAUUGACGGCCGCCACUUAUGUCACAUGAGGAUCACCCAUGUGAUGGGUGAUAGCCCGGUUGAGGACCGGGUCAAUGCUCA | 12.7 | 17.9 | – | – | –
GAGAGAGGAGUGCGGCGUGUUCCGCUCCGUCGAGGACCGGUACGGCCGCCACUCGACAUGAGGAUCACCCAUGUCCUCUCUCGCG | – | – | 31.3 | 13.8 | –
UGGGUACCGACGGCCGCCACUGAAUAUAGACAUGAGGAUCACCCAUGUAGAGAUCCUAGAAUAAACAGGACCGGGUCUGGUGCUA | – | – | 220 | 362 | –
ACGAUACGACAUGAGGAUCACCCAUGUGAUACCAGCCUGGAAACAGGCCCUUGGCAGCACAAAUACUCCAGAAACGUAUCGAAAA | – | – | – | – | apparent Kd [2, 7]: 204 nM; apparent Kd [2, 8]: 469 nM
UUAGAUAUGACGGAUACCAGCGUGUUGUAGAACAUGAGGAUCACCCAUGUAGUGAUCAUGCGCCCUUGGCAGCUGGUAUGUUUGG | – | – | – | – | apparent Kd [2, 9]: 262 nM; apparent Kd [2, 10]: 829 nM
AGACAUGAGGAUCACCCAUGUAGCAUGGAUACCAGAUGUAGAUUUGUCCCUUGGCAGCUGUGGUAAAGUGAUGCAUUGCUCCUAG | – | – | – | – | apparent Kd [2, 7]: 45.2 nM; apparent Kd [2, 8]: 45.2 nM
CGCACAGAGAAUGAUACCAGCGAGGAAGCGACAUGAGGAUCACCCAUGUGCGAAUGAUCCCGCCCUUGGCAGCGUAAGUGAUCCC | – | – | – | – | apparent Kd [2, 9]: 111 nM; apparent Kd [2, 10]: 71.3 nM
AGAUGCCACUGUGGAUAGCACGAUGCCGAUACCAGCUAGGAAACUAGCCCUUGGCAGCGGUACAUGAGGAUCACCCAUGUAUCCU | – | – | – | – | apparent Kd [2, 8]: 75 nM
GCACCAGGUACGGAUACCAGAGCAAGCCAAAUGAGUGAACAUGAGGAUCACCCAUGUUUGCUCCCUUGGCAGCCGUACCUGGUGC | – | – | – | – | apparent Kd [2, 7]: 9.34 nM; apparent Kd [2, 8]: 45.2 nM
AAUUGCGUUGGUGAGGCGGUUAAUGGCGAUACCAGCGUGGAAACACGCCCUUGGCAGCGCCAAAACAUGAGGAUCACCCAUGUUA | – | – | – | – | apparent Kd [2, 7]: 73.5 nM; apparent Kd [2, 8]: 200 nM
UGACAUUGCUCAGAUACCAGACAUGAGGAUCACCCAUGUGCCAAACGUACAAUAAUAAAUGUCCCUUGGCAGCUGAGCAAUGUCU | – | – | – | – | apparent Kd [2, 7]: 11.3 nM; apparent Kd [2, 8]: 101 nM
ACACAUGAGGAUCACCCAUGUCCAAUAGAUACCAGUGAUACGGUGCACCCUUGGCAGCUGUUACUGAGUGAUGGUUCCCUCGGAA | – | – | – | – | apparent Kd [2, 9]: 67.6 nM; apparent Kd [2, 10]: 97.1 nM
